Measurements gathered from unrelated publications.
Lines come from different studies, so protocols differ.
Target: Serine/threonine-protein kinase TBK1 (TBK1, Homo sapiens, UniProt Q9UHD2)
Sequence (Q9UHD2 1-729, as in one of the studies): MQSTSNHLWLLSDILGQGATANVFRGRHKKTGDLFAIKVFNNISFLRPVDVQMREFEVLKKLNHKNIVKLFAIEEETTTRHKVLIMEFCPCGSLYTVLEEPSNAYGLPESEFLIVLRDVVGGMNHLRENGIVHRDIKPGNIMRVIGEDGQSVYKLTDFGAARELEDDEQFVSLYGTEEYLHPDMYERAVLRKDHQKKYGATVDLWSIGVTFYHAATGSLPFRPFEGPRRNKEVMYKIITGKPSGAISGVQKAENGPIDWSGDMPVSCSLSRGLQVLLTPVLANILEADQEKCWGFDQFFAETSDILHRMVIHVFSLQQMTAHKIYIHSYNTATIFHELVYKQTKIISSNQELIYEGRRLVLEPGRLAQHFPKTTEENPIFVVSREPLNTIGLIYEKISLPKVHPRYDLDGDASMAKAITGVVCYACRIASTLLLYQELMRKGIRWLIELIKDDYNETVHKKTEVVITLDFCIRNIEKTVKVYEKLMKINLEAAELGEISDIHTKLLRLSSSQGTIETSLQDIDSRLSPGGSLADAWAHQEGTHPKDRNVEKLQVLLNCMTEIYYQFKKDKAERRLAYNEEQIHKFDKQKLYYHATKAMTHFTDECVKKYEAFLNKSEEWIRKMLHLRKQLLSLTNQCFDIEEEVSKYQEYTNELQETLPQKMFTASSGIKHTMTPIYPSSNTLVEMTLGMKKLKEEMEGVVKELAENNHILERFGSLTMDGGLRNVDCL

Structure (SMILES)	effect on	technique	tested at	remaining binding
CN(CCCC(F)(F)F)c1nccc(-c2cnn3ncccc23)n1	binding		1 µM	91%
FC(F)(F)Oc1cccc(-c2cnc3ccc(-c4ccncc4)nn23)c1	binding	competition with immobilised ligand	5 µM	54%
CCN1CCN(Cc2ccc(C(=O)Nc3ccc(C)c(Oc4ccc5c(c4)CC(=O)N5)c3)cc2C(F)(F)F)CC1	binding	competition with immobilised ligand	1 µM	50%
N[C@H]1CCN(c2nccc(-c3cnn4ncccc34)n2)C1	binding		1 µM	100%
CC(=O)N1CCC(c2ccc(C(=O)NC(=N)N)cc2C(F)(F)F)CC1	cell-free assay	competition with immobilised ligand	1 µM	100%
O=C(NCC1CCOCC1)c1n[nH]cc1NC(=O)c1c(F)cccc1F	binding	competition with immobilised ligand	1 µM	96%
C=CC(=O)N1CCC(C(=O)NCC(=O)N2CCN(c3nc(-c4cnc(N)nc4C(F)F)nc(N4CCOCC4)n3)CC2)CC1	binding	competition with immobilised ligand	1 µM	91%
C[C@@H]1CCN(c2nccc(-c3cnn4ncccc34)n2)C1	binding		1 µM	63%
O=C(O)[C@@H]1[C@@H](Cn2nnc3ccccc3c2=O)CC[C@H]1C(=O)c1ccc(OCCC2CCOCC2)cc1	cell-free assay	competition with immobilised ligand	1 µM	100%
O=C(c1ccc(Nc2ncc(Cl)c(-c3cc4ccccc4s3)n2)cc1)N1CCC(N2CCCC2)CC1	binding	competition with immobilised ligand	1 µM	11%
CS(=O)(=O)NCC[C@H](NC(=O)c1cncc2c1cnn2-c1ccc(F)cc1)c1ccnc(S(C)(=O)=O)c1	cell-free assay	competition with immobilised ligand	1 µM	94%
CN(C)c1nccc(-c2cnn3ncccc23)n1	binding		1 µM	82%
O=C(c1ccc(Nc2nccc(-c3cc4ccccc4s3)n2)cc1)N1CCC(N2CCCC2)CC1	binding	competition with immobilised ligand	1 µM	27%
CN(c1nccc(-c2cnn3ncccc23)n1)C1CC1	binding		1 µM	100%
CNCc1ccccc1-c1csc([C@@H](C)Nc2nc(C)nc3cc(OC)c(OC)cc23)c1	cell-free assay	competition with immobilised ligand	1 µM	100%
O=C(NCCCN1CCOCC1)c1ccc(Nc2nccc(-c3cc4ccccc4s3)n2)cc1	binding	competition with immobilised ligand	1 µM	70%
COc1cnc(Nc2cccc(S(N)(=O)=O)c2)nc1N1CCN(c2ccccc2)CC1	binding	competition with immobilised ligand	1 µM	61%
COc1ccc2c(c1)O[C@H](c1ccc(OC)c(OC)c1)C[C@@H]2NC(=O)C1(c2ccc3c(c2)OC(F)(F)O3)CC1	cell-free assay	competition with immobilised ligand	1 µM	99%
c1cnn2ncc(-c3ccnc(N4CCC45COC5)n3)c2c1	binding		1 µM	41%
O=c1nc(-c2ccccn2)sc2ccccc12	binding	competition with immobilised ligand	1 µM	91%
C[C@@H](c1ccc(-n2cnc3c(N)ncnc32)cc1)N1CCc2nn(C)c(Cc3ccccc3)c2C1=O	binding	competition with immobilised ligand	0.1 µM	98%
